Test results as given in PubChem BioAssay AID463143 (The Scripps Research Institute Molecular Screening Center, 2010).
The source made the active and inactive calls.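 Rule for the calls: active = fold change in liver X receptor activation above 2; inactive = the rest.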

The compounds below were run against Oxysterols receptor LXR-beta (Homo sapiens) (UniProt P55055) (assay: activation of LXR ligand-binding domain – cell-based, luminescence, single concentration, powder samples, selectivity assay for RORA inverse agonist project, late-stage follow-up (AID 463143)). Conditions: HEK293T GAL4-LXR LBD luciferase reporter, 18-24 h; at 10 µM; active compounds read high.
Oxysterols receptor LXR-beta (Homo sapiens), sequence (P55055 whole entry, looked up, the tested form may be a part): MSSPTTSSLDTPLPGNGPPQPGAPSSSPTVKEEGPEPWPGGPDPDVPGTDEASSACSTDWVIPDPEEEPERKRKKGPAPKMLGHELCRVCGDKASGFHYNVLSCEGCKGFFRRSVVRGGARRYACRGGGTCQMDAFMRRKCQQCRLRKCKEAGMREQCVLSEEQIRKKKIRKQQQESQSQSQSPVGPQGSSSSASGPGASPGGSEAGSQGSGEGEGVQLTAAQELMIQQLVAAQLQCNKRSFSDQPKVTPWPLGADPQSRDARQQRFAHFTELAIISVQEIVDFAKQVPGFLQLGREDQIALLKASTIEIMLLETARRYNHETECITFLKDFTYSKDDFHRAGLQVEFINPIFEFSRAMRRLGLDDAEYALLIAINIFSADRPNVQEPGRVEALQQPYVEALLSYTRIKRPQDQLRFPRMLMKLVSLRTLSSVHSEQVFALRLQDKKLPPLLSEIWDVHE
How it was run: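 Assay system: HEK293T cells carrying GAL4-LXR ligand-binding-domain fusion plus UAS-luciferase reporter. Compound: single nominal dose of 10 µM per compound. Incubation: 20 h compound exposure after replating from 24 h transfection. Measured by: luminescence. Read-out basis: fold change versus DMSO vehicle. Control set: DMSO-treated cells as vehicle reference. Repeats: six replicates.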

Fold change, inactive:
O=C(Nc1ccc(C(O)(C(F)(F)F)C(F)(F)F)cc1)c1ccccc1C(F)(F)F 0.958, O=C(Nc1ccc(C(O)(C(F)(F)F)C(F)(F)F)cc1)c1c(F)cccc1F 0.937, O=C(Nc1ccc(C(O)(C(F)(F)F)C(F)(F)F)cc1)c1ccc(F)cc1F 1.39, O=C(Nc1ccc(C(O)(C(F)(F)F)C(F)(F)F)cc1)c1ccc(F)cc1Cl 1.04, O=S(=O)(Nc1ccc(C(O)(C(F)(F)F)C(F)(F)F)cc1)c1cccs1 1.39, O=C(Nc1ccc(C(O)(C(F)(F)F)C(F)(F)F)cc1)c1ccc(Cl)cc1 1.15
